Active and inactive are the calls of the source. The rule behind the calls is not given here. Numbered stars: 1 amine (or outer) side, 2 acyl side, 3 side chain; on linkers, the order of the positions; unused ones are H or OH. Square brackets hold non-standard residues; d marks the D form. Peptide text beside a SMILES is read from it. * marks the point of attachment. ξ: configuration not given here. X1 = NC(N)=NCCC[C@@H](NC(=O)[C@H](Cc1ccccc1)NC(=O)N1CCC[C@H]1C(=O)[C@H](CO)N*)C(=O)O; Pentanoyl(5-guanidino) = NC(N)=NCCCCC(=O)*; Butanoyl(4-guanidino) = N=C(N)NCCCC(=O)*; Oic(3aξ,7aξ) = O=C(O)[C@@H]1CC2CCCCC2N1; NH(CH2)9CO = O=C(CCCCCCCCCN[*:1])[*:2]; Tic = O=C(O)[C@@H]1Cc2ccccc2CN1; 2Thi = N[C@@H](Cc1cccs1)C(=O)O; X2 = N=C(N)NCCCCCC(=O)*; GABA = NCCCC(=O)O
How the values were obtained:
[1] = target: T1, B2 bradykinin receptor (Homo sapiens) (UniProt P30411); test: Antagonistic activity against bradykinin B2 receptor as human umbilical vein contraction; assay type: functional, tissue-based
T1 sequence (whole entry): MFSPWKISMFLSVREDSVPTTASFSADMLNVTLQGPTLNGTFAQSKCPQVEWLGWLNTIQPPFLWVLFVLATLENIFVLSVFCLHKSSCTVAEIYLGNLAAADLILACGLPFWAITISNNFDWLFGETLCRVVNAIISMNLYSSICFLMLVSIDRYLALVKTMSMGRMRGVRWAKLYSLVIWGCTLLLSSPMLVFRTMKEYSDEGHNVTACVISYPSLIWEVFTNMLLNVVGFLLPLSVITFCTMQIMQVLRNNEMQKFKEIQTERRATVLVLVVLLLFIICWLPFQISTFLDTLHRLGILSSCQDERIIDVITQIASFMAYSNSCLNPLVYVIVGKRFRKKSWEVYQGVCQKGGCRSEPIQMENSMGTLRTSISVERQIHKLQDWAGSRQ
How it was run: (§1)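 Endothelium-denuded human umbilical vein rings in Krebs (37 °C, 95% O2/5% CO2, pH 7.40), 2-4 g load, pretreated with indomethacin 5 × 10^-6 M and L-nitroarginine 10^-4 M; antagonist incubated 45 min before a single cumulative bradykinin curve per ring; isometric contraction as % of KCl (60 mM) reference; pKB from KB = [Ant]/(concentration ratio − 1).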

B2 bradykinin receptor = target: T2, B2 bradykinin receptor (Oryctolagus cuniculus, UniProt Q28642); test: In vitro antagonistic activity against kinin-induced rabbit jugular vein contraction.; assay type: functional; conditions: for Kb: read-out: pA2 (converted)
T2 sequence (Q28642 whole entry): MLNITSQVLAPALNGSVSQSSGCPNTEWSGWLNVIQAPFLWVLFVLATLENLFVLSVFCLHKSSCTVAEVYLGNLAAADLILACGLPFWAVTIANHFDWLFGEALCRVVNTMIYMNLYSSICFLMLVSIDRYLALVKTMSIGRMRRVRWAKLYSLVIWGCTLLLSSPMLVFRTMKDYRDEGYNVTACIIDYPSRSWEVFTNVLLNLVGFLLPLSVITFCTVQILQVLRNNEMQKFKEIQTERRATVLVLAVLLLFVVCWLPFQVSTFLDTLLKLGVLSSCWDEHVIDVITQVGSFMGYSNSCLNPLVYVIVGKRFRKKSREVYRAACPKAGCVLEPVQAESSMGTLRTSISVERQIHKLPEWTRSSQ
How it was run: (§2)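 Rabbit jugular vein rings (B2 tissue), reference KCl 60 mM contraction then 45 min rest; antagonist, usually 10-7, 10^-6 and 10^-5 M, incubated 45 min before cumulative bradykinin; one curve per ring; pA2 by Tallarida's method with Schild slope constrained to unity, or pKB from EC50 ratio when activity appeared only at 10^-5 M.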

[2] = target: T3, B2 bradykinin receptor (Oryctolagus cuniculus) (UniProt Q28642); test: In vitro antagonistic activity against kinin-induced rabbit jugular vein contraction by bradykinin B2 receptor; in = inactive at 10e-5M.; assay type: functional; how it was run: as §2
T3 sequence (whole entry): T2 sequence (Q28642 whole entry)

[3] = target: T1, B2 bradykinin receptor (Homo sapiens); test: Antagonistic activity against bradykinin B2 receptor as human umbilical vein contraction; in = inactive at 10e-5M; assay type: functional, tissue-based; how it was run: as §1
[4] = target: T3, B2 bradykinin receptor (Oryctolagus cuniculus); test: In vitro antagonistic activity against kinin-induced rabbit jugular vein contraction by bradykinin B2 receptor; in = inactive at 10e-5M; assay type: functional; how it was run: as §2

SMILES	Kb (B2 bradykinin receptor) [nM]	also measured
NC(N)=NCCC[C@H](NC(=O)[C@@H](Cc1ccccc1)NC(=O)[C@@H](N)CCCN=C(N)N)C(=O)N1CCC[C@H]1C(=O)N1CCC[C@H]1C(=O)NCC(=O)N[C@@H](Cc1ccccc1)C(=O)N[C@@H](CO)C(=O)[C@@H]1CCCN1C(=O)N[C@@H](Cc1ccccc1)C(=O)N[C@H](CCCN=C(N)N)C(=O)O (H-R[dF]RPPGF-X1)		pKb [1]: 5.16
N=C(N)NCCC[C@@H]1NC(=O)[C@@H]2CC3CCCCC3N2C(=O)[C@H]2Cc3ccccc3CN2C(=O)[C@H](Cc2ccccc2)NC(=O)CNC1=O (some centres undefined)	117	pKb [1]: 5.13
N=C(N)NCCCCC(=O)N[C@@H](Cc1cccs1)C(=O)N1Cc2ccccc2C[C@H]1C(=O)N1C2CCCCC2C[C@H]1C(=O)N[C@@H](CCCNC(=N)N)C(=O)O (some centres undefined) ({Pentanoyl(5-guanidino)}-[2Thi][Tic][Oic(3aξ,7aξ)]R-OH)	3020	
NCCCCCCCCCC(=O)N[C@@H](Cc1cccs1)C(=O)N1Cc2ccccc2C[C@H]1C(=O)N1C2CCCCC2C[C@H]1C(=O)N[C@@H](CCCN=C(N)N)C(=O)O (some centres undefined) ({NH(CH2)9CO}-[2Thi][Tic][Oic(3aξ,7aξ)]R-OH)	468	
N=C(N)NCCCC(=O)N[C@@H](Cc1cccs1)C(=O)N1Cc2ccccc2C[C@H]1C(=O)N1C2CCCCC2C[C@H]1C(=O)N[C@@H](CCCNC(=N)N)C(=O)O (some centres undefined) ({Butanoyl(4-guanidino)}-[2Thi][Tic][Oic(3aξ,7aξ)]R-OH)		pA2 [2]: inactive
NCCCC(=O)N[C@@H](Cc1ccccc1)C(=O)N1Cc2ccccc2C[C@H]1C(=O)N1C2CCCCC2C[C@H]1C(=O)N[C@@H](CCCN=C(N)N)C(=O)O (some centres undefined) (H-[GABA]F[Tic][Oic(3aξ,7aξ)]R-OH)	363	
NCC(=O)N[C@@H](Cc1cccs1)C(=O)N1Cc2ccccc2C[C@H]1C(=O)N1C2CCCCC2C[C@H]1C(=O)N[C@@H](CCCN=C(N)N)C(=O)O (some centres undefined) (H-G[2Thi][Tic][Oic(3aξ,7aξ)]R-OH)		pA2 [2]: inactive; pKb [1]: 4.79
NCC(=O)N[C@@H](Cc1ccccc1)C(=O)N1Cc2ccccc2C[C@H]1C(=O)N1C2CCCCC2C[C@H]1C(=O)N[C@@H](CCCN=C(N)N)C(=O)O (some centres undefined) (H-GF[Tic][Oic(3aξ,7aξ)]R-OH)	851	pKb [3]: inactive
N=C(N)NCCC[C@@H]1NC(=O)[C@@H]2CC3CCCCC3N2C(=O)[C@H]2Cc3ccccc3CN2C(=O)[C@H](Cc2cccs2)NC(=O)CNC1=O (some centres undefined)	40.7	pKb [1]: 4.93
C[C@@H]1NC(=O)[C@@H](Cc2ccccc2)NC(=O)CCCNC(=O)[C@H](CCCN=C(N)N)NC(=O)[C@@H]2CC3CCCCC3N2C(=O)[C@H]2Cc3ccccc3CN2C1=O (some centres undefined)		pA2 [2]: inactive
NCCCC[C@@H]1NC(=O)[C@H](CCCN=C(N)N)NC(=O)[C@@H]2C[C@@H]3CCCC[C@@H]3N2C(=O)[C@H]2Cc3ccccc3CN2C(=O)[C@H](Cc2cccs2)NC1=O		pA2 (B2 bradykinin receptor): 6.84
NC(N)=NCCC[C@H](NC(=O)[C@@H]1CC2CCCCC2N1C(=O)[C@@H]1Cc2ccccc2CN1C(=O)[C@H](CO)NC(=O)[C@@H](N)Cc1ccccc1)C(=O)O (some centres undefined) (H-FS[Tic][Oic(3aξ,7aξ)]R-OH)	912	
N=C(N)NCCC[C@H](NC(=O)[C@@H]1CC2CCCCC2N1C(=O)[C@@H]1Cc2ccccc2CN1C(=O)[C@H](CO)NC(=O)[C@@H]1Cc2ccccc2CN1)C(=O)O (some centres undefined) (H-[Tic]S[Tic][Oic(3aξ,7aξ)]R-OH)		pA2 [4]: inactive
NC(N)=NCCC[C@H](NC(=O)[C@@H]1CC2CCCCC2N1C(=O)[C@@H]1Cc2ccccc2CN1C(=O)[C@H](CO)NC(=O)[C@@H](N)Cc1cccs1)C(=O)O (some centres undefined) (H-[2Thi]S[Tic][Oic(3aξ,7aξ)]R-OH)		pA2 [4]: inactive
NC(N)=NCCC[C@H](NC(=O)[C@@H]1CC2CCCCC2N1C(=O)[C@@H]1Cc2ccccc2CN1C(=O)[C@H](Cc1cccs1)NC(=O)[C@@H](N)CCCN=C(N)N)C(=O)O (some centres undefined) (H-R[2Thi][Tic][Oic(3aξ,7aξ)]R-OH)	794	
NCCCC(=O)N[C@@H](Cc1cccs1)C(=O)N1Cc2ccccc2C[C@H]1C(=O)N1C2CCCCC2C[C@H]1C(=O)N[C@@H](CCCN=C(N)N)C(=O)O (some centres undefined) (H-[GABA][2Thi][Tic][Oic(3aξ,7aξ)]R-OH)	251	pKb [3]: inactive
N=C(N)NCCC[C@@H]1NC(=O)[C@H](CCCNC(=N)N)NC(=O)[C@@H]2CC3CCCCC3N2C(=O)[C@H]2Cc3ccccc3CN2C(=O)[C@H](Cc2cccs2)NC1=O (some centres undefined)	75.9	
N=C(N)NCCCCCC(=O)N[C@@H](Cc1cccs1)C(=O)N1Cc2ccccc2C[C@H]1C(=O)N1C2CCCCC2C[C@H]1C(=O)N[C@@H](CCCNC(=N)N)C(=O)O (some centres undefined) (X2-[2Thi][Tic][Oic(3aξ,7aξ)]R-OH)	3390	

Second part, led by results:

Kb (B2 bradykinin receptor) [nM]	SMILES	also measured
75.9	NC(N)=NCCC[C@@H]1NC(=O)[C@@H]2CC3CCCCC3N2C(=O)[C@H]2Cc3ccccc3CN2C(=O)[C@H](CO)NC(=O)[C@H](Cc2cccs2)NC(=O)CCNC1=O (some centres undefined)	
45.7	N=C(N)NCCC[C@@H]1NC(=O)[C@@H]2CC3CCCCC3N2C(=O)[C@H]2Cc3ccccc3CN2C(=O)[C@H](CO)NC(=O)[C@H](Cc2cccs2)NC(=O)CCCNC1=O (some centres undefined)	
490	C[C@@H]1NC(=O)[C@H](Cc2c[nH]c3ccccc23)NC(=O)CCCNC(=O)[C@H](CCCN=C(N)N)NC(=O)[C@@H]2CC3CCCCC3N2C(=O)[C@H]2Cc3ccccc3CN2C1=O (some centres undefined)	
219	CN1CC(=O)N[C@@H](Cc2cccs2)C(=O)N2Cc3ccccc3C[C@@H]2C(=O)N2C3CCCCC3C[C@H]2C(=O)N[C@@H](CCCN=C(N)N)C1=O (some centres undefined)	
537	N=C(N)NCCC[C@@H]1NC(=O)[C@@H]2CC3CCCCC3N2C(=O)[C@H]2Cc3ccccc3CN2C(=O)[C@H](CO)NC(=O)[C@H](c2ccccc2)NC(=O)CCCNC1=O (some centres undefined)	
437	N=C(N)NCCC[C@@H]1NC(=O)[C@@H]2CC3CCCCC3N2C(=O)[C@H]2Cc3ccccc3CN2C(=O)[C@H](CO)NC(=O)[C@@H]2Cc3ccccc3CN2C(=O)CCCNC1=O (some centres undefined)	
309	C[C@@H]1NC(=O)CCCNC(=O)[C@H](CCCN=C(N)N)NC(=O)[C@@H]2CC3CCCCC3N2C(=O)[C@H]2Cc3ccccc3CN2C(=O)[C@H](CO)NC1=O (some centres undefined)	
324	N=C(N)NCCC[C@@H]1NC(=O)[C@@H]2CC3CCCCC3N2C(=O)[C@H]2Cc3ccccc3CN2C(=O)[C@H](Cc2cccs2)NC(=O)CCCNC1=O (some centres undefined)	pKb [3]: inactive
63.1	C[C@@H]1NC(=O)[C@H](Cc2cccs2)NC(=O)CCCNC(=O)[C@H](CCCN=C(N)N)NC(=O)[C@@H]2CC3CCCCC3N2C(=O)[C@H]2Cc3ccccc3CN2C1=O (some centres undefined)	
240	C[C@@H]1NC(=O)CNC(=O)[C@H](CCCN=C(N)N)NC(=O)[C@@H]2CC3CCCCC3N2C(=O)[C@H]2Cc3ccccc3CN2C1=O (some centres undefined)	
